Assay results: ChEMBL document CHEMBL4118152, “Discovery of Potent and Selective Periphery-Restricted Quinazoline Inhibitors of the Cyclic Nucleotide Phosphodiesterase PDE1” (J Med Chem, 2018)

Experiments:
[1] = Drug uptake in Wistar Hannover rat cerebrospinal fluid at 1 mg/kg, sc measured at 0.5 hrs post dose by LC-MS/MS analysis; type: ADME, organism-based; details: read-out: Drug uptake
Summary of the method: (§1)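 Rats were dosed subcutaneously at 1 mg/kg. CSF, plasma and brain were sampled at 0.5, 1, 2 and 4 h post dose and analysed for drug concentration. Values are means at each time point.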

[2] = Fraction unbound in Wistar Hannover rat brain at 1 mg/kg, sc measured at 0.5 hrs post dose by LC-MS/MS analysis; type: ADME, organism-based; details: in vivo
[3] = molecular target: 3',5'-cyclic-AMP phosphodiesterase 4D (Homo sapiens, UniProt Q08499); assay: Inhibition of full length recombinant human PDE4D3 using 3',5'-[3H]cAMP as substrate after 30 mins by scintillation proximity assay
Summary of the method: (§2)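 Enzymes were human except PDE6A, which was bovine. Each was assayed with cAMP or cGMP substrate, as appropriate to the enzyme, at concentrations below 1/3 of Km. IC50 values are mean ± SEM from n = 3 or more.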

[4] = molecular target: Substance-P receptor (Homo sapiens) (UniProt P25103); assay: Inhibition of human NK1 receptor at 10 uM relative to control
[5] = molecular target: Muscarinic acetylcholine receptor M5 (Homo sapiens) (UniProt P08912); assay: Inhibition of human muscarinic M5 receptor at 10 uM relative to control
[6] = molecular target: Rod cGMP-specific 3',5'-cyclic phosphodiesterase subunit alpha (Bos taurus, UniProt P11541); assay: Inhibition of bovine retina PDE6A using 3',5'-[3H]cGMP as substrate after 30 mins by scintillation proximity assay; summary of the method: as §2
[7] = molecular target: Gastrin/cholecystokinin type B receptor (Homo sapiens) (UniProt P32239); assay: Inhibition of human cholecystokinin CCK2 receptor at 10 uM relative to control
Sequence of Gastrin/cholecystokinin type B receptor (Homo sapiens) (P32239 whole entry): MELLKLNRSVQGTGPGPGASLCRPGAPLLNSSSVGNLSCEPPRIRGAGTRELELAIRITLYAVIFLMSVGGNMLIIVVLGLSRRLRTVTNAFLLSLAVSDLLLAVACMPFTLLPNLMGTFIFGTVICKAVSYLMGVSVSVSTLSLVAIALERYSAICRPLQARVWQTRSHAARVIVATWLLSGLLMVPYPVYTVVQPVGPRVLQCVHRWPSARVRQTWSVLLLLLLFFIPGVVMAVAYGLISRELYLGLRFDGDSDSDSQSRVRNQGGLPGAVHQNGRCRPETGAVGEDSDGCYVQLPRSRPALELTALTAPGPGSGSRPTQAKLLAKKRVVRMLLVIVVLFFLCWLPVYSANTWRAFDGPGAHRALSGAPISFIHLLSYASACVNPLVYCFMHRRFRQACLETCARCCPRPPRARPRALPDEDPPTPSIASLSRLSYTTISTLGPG

Homo sapiens [8] = species: Homo sapiens; assay: Selectivity ratio of IC50 for full length recombinant human PDE7B to IC50 for full length recombinant human PDE1A
Summary of the method: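 IC50s were measured against recombinant PDEs, all human except PDE6A (bovine). Each enzyme was given its appropriate cAMP or cGMP substrate at below 1/3 of its Km. IC50s are the mean of n = 3 or more. The selectivity ratio is the IC50 for the other PDE divided by the IC50 for PDE1B1 or PDE1A.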

MAO-A = MAO-A (Homo sapiens, UniProt P21397); assay: Inhibition of human MAO-A at 10 uM relative to control
CYP2C9 = CYP2C9 (Homo sapiens, UniProt P11712); assay: Inhibition of human CYP2C9 at 10 uM relative to control; type: ADME
Homo sapiens [9] = species: Homo sapiens; assay: Inhibition of human 5-HT2 receptor at 10 uM relative to control
Mus musculus = species: Mus musculus; assay: Inhibition of mouse brain rolipram binding site assessed as [3H]rolipram uptake at 10 uM after 60 mins by scintillation counting analysis relative to control
[10] = molecular target: Dual specificity calcium/calmodulin-dependent 3',5'-cyclic nucleotide phosphodiesterase 1B (Homo sapiens, UniProt Q01064); assay: Inhibition of full length recombinant human PDE1B1 using 3',5'-[3H]cAMP as substrate after 30 mins by scintillation proximity assay; summary of the method: as §2
Sequence of Dual specificity calcium/calmodulin-dependent 3',5'-cyclic nucleotide phosphodiesterase 1B (Q01064 whole entry): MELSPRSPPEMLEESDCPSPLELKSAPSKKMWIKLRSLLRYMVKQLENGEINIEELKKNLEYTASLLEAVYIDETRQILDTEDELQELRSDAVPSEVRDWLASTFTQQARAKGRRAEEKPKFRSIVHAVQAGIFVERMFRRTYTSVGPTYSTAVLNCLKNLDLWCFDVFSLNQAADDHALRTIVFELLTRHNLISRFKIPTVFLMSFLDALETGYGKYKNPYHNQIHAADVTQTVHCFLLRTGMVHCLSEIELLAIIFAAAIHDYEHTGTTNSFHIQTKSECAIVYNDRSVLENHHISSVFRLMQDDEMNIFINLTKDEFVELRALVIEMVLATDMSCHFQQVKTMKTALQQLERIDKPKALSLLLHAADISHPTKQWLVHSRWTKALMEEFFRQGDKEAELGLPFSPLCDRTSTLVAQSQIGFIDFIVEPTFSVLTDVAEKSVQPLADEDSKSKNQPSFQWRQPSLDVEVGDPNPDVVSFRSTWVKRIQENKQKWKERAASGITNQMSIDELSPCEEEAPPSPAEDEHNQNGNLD

[11] = Drug uptake in Wistar Hannover rat cerebrospinal fluid at 1 mg/kg, sc measured at 2 hrs post dose by LC-MS/MS analysis; type: ADME, organism-based; details: read-out: Drug uptake; summary of the method: as §1
[12] = Drug uptake in Wistar Hannover rat cerebrospinal fluid at 1 mg/kg, sc measured at 1 hr post dose by LC-MS/MS analysis; type: ADME, organism-based; details: read-out: Drug uptake; summary of the method: as §1
[13] = molecular target: Voltage-dependent N-type calcium channel subunit alpha-1B (Rattus norvegicus) (UniProt Q02294); assay: Displacement of [125I]omega -conotoxin GVIA from rat brain N-type Calcium channel at 10 uM after 30 mins by scintillation counting analysis relative to control
Sequence of Voltage-dependent N-type calcium channel subunit alpha-1B (Rattus norvegicus) (Q02294 whole entry, looked up): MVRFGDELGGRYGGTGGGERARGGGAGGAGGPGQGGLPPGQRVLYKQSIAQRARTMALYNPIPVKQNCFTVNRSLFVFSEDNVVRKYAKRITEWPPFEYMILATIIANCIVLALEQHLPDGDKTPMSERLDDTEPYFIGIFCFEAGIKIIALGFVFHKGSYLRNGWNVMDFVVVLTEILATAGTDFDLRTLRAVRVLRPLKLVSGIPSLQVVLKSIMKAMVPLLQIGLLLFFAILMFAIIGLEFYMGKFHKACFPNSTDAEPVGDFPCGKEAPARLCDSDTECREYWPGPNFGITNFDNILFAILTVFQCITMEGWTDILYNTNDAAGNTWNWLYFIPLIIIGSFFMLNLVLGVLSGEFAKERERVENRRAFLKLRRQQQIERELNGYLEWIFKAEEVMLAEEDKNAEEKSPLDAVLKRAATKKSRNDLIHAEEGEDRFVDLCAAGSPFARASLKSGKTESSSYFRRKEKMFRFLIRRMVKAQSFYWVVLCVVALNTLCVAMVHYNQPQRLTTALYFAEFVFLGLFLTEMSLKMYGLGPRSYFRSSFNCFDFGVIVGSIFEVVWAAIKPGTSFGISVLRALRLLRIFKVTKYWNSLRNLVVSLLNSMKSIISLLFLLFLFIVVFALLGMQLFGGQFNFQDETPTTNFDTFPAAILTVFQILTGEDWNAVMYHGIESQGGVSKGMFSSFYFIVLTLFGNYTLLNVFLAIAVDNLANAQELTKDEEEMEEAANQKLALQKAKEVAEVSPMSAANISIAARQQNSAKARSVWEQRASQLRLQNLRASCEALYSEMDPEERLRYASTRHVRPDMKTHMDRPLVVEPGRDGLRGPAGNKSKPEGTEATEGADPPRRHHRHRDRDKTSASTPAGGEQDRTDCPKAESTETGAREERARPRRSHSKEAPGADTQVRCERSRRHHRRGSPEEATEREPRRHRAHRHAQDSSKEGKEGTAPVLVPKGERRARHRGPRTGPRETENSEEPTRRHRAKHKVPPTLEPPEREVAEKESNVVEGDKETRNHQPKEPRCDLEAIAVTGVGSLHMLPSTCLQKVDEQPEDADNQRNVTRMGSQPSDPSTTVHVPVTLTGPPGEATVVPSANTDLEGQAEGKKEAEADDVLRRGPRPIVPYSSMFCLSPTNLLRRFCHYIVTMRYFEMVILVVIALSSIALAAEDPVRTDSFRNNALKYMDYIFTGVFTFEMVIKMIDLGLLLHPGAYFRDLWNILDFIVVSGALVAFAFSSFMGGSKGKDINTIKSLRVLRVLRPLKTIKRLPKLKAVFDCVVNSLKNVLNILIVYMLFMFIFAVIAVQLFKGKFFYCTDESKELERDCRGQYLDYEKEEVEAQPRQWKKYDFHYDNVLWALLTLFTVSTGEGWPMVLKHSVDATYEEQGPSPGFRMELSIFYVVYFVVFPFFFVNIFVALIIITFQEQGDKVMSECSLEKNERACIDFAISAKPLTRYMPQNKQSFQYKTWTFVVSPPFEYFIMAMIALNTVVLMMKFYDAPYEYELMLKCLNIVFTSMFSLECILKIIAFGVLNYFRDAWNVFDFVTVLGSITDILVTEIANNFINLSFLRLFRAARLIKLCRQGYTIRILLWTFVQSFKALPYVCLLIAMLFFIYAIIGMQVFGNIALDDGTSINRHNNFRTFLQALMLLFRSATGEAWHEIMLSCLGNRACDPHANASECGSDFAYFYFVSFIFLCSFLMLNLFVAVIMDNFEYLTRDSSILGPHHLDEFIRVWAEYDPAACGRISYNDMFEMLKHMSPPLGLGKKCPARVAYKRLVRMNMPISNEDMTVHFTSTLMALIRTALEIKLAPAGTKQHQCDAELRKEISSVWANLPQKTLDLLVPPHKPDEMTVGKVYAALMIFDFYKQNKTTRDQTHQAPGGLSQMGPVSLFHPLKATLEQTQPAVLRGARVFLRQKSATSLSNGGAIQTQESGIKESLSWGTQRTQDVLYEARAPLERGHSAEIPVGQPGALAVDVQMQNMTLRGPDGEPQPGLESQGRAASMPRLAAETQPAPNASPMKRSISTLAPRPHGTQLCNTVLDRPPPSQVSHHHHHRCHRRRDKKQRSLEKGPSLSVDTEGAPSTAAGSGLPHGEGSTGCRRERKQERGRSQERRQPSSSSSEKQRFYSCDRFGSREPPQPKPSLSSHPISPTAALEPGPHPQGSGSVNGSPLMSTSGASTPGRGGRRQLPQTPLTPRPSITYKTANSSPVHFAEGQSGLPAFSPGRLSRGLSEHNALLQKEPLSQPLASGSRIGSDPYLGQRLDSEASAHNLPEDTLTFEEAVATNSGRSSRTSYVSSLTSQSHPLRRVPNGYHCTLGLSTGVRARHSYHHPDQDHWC

[14] = molecular target: Cannabinoid receptor 1 (Homo sapiens) (UniProt P21554); assay: Inhibition of human cannabinoid CB1 receptor at 10 uM relative to control
Sequence of Cannabinoid receptor 1 (Homo sapiens) (P21554 whole entry): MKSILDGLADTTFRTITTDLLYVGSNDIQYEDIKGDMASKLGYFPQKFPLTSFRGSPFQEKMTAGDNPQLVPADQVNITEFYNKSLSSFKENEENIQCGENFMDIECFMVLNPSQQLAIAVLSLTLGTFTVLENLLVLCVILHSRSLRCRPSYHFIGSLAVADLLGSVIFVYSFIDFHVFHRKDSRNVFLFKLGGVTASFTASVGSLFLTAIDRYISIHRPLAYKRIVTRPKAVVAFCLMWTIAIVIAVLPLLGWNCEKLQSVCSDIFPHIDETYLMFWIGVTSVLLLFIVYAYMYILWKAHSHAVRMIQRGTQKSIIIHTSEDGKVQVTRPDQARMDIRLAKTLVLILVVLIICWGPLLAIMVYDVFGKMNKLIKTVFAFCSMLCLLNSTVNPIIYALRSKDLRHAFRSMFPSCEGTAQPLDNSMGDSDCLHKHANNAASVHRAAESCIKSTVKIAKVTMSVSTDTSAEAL

[15] = molecular target: Adenosine receptor A1 (Homo sapiens) (UniProt P30542); assay: Inhibition of human adenosine A1 receptor at 10 uM relative to control
[16] = Fraction unbound in Wistar Hannover rat brain at 1 mg/kg, sc measured at 1 hr post dose by LC-MS/MS analysis; type: ADME, organism-based; details: in vivo
[17] = molecular target: Angiotensin-converting enzyme (Homo sapiens) (UniProt P12821); assay: Inhibition of recombinant human Acetylcholinesterase using acetylthiocholine as substrate at 10 uM after 30 mins by spectrophotometric method relative to control
Sequence of Angiotensin-converting enzyme (Homo sapiens) (P12821 whole entry): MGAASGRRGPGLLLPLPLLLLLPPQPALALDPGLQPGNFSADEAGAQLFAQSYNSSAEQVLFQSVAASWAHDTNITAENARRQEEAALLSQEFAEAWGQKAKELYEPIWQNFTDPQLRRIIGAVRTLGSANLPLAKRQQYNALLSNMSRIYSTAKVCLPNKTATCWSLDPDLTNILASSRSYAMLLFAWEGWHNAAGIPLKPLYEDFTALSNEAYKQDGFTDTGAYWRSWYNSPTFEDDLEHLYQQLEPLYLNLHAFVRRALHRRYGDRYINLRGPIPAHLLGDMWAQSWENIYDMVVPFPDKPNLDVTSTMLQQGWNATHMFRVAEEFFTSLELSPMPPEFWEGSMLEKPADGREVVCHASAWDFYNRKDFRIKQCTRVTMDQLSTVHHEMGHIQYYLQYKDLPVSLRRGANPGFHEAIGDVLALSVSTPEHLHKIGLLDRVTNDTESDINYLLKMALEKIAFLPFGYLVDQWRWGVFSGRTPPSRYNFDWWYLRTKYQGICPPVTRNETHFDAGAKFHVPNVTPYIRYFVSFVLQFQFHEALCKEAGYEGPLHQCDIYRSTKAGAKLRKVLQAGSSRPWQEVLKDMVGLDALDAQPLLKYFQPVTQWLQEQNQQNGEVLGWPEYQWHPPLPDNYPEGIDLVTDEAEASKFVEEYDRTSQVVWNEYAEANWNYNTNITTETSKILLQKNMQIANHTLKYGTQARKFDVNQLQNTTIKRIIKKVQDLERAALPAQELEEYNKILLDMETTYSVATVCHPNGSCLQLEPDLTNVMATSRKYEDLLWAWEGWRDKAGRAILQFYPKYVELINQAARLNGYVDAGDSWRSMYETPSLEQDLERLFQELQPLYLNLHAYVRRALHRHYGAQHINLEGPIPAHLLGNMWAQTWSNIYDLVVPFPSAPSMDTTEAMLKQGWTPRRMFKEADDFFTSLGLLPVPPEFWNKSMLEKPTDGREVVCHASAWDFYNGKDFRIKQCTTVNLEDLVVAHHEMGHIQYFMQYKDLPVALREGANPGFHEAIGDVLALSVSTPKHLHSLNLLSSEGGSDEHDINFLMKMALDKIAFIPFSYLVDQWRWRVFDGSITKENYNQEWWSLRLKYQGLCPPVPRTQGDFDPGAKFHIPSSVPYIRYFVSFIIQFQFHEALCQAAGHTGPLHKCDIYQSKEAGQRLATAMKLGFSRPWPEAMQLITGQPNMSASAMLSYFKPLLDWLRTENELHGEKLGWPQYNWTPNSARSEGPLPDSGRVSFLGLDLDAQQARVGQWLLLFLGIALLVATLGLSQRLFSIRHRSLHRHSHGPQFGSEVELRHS

Rattus norvegicus = species: Rattus norvegicus; assay: Displacement of [3H]CGP 39653 from rat brain Glutamate receptor ionotropic, NMDA at 10 uM after 60 mins by scintillation counting analysis relative to control
Caspase-3 (Homo sapiens) = Caspase-3 (Homo sapiens) (UniProt P42574); assay: Inhibition of recombinant human Caspase-3 using benzyloxycarbonyl- Asp-Glu-Val-Asp-AFC as substrate at 10 uM after 60 mins by fluorimetric method relative to control
CYP2C19 = CYP2C19 (Homo sapiens, UniProt P33261); assay: Inhibition of human CYP2C19 at 10 uM relative to control; type: ADME

With COc1ccc2c(N[C@@H](C)Cc3cc(C)[nH]n3)ncnc2c1OC the concentration at 0.5 h [1] was 21 nM, the “Drug uptake(free)” value [2] was 6 nM and the IC50 [3] was 26.3 µM. For the same compound, the inhibition [4] was under 50%, the inhibition [5] was under 50% and the IC50 [6] was over 142 nM. It also gave an inhibition [7] of under 50%, a Ratio IC50 (Homo sapiens [8]) of 983 and an inhibition at 10 µM (MAO-A) of under 50%. It also gave an inhibition at 10 µM (CYP2C9) of under 50%, an inhibition (Homo sapiens [9]) of under 50% and an inhibition (Mus musculus) of under 50%. The IC50 [10] was 9.1 nM, the concentration at 2 h [11] was 8 nM and the concentration at 1 h [12] was 16 nM. For the same compound, the inhibition [13] was under 50%, the inhibition [14] was under 50% and the inhibition [15] was under 50%. For the same compound, the “Drug uptake(free)” value [16] was 4 nM, the inhibition [17] was under 50% and the inhibition (Rattus norvegicus) was under 50%. For the same compound, the inhibition (Caspase-3 (Homo sapiens)) was under 50% and the inhibition at 10 µM (CYP2C19) was under 50%.
